From ChEMBL document CHEMBL1152958 (Bioorg Med Chem, 2009)

What was measured:
[1] = biological target: T1, Prostaglandin G/H synthase 2 (Ovis aries, UniProt P79208); test: Inhibition of COX2 in sheep placental vesicle by enzyme immunoassay
T1 sequence (P79208 whole entry): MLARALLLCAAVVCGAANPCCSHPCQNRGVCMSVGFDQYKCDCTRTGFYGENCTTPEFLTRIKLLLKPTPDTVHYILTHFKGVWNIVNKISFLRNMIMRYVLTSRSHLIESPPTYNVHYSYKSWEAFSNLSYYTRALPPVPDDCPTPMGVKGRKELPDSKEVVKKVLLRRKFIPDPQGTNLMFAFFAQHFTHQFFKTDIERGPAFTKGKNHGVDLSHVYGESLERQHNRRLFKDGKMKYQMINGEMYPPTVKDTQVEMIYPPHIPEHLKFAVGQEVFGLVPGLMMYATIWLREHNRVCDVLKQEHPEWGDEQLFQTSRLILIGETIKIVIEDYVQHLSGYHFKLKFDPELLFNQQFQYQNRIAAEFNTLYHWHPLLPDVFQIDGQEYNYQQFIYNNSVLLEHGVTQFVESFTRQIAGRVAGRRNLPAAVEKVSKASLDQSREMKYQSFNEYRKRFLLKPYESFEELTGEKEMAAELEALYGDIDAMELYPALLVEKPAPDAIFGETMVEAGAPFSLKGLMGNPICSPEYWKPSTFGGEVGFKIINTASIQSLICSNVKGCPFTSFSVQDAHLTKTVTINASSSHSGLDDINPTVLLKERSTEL

[2] = biological target: T2, Prostaglandin G/H synthase 1 (Ovis aries, UniProt P05979); test: Inhibition of COX1 in ram seminal vesicle by enzyme immunoassay
T2 sequence (P05979 whole entry): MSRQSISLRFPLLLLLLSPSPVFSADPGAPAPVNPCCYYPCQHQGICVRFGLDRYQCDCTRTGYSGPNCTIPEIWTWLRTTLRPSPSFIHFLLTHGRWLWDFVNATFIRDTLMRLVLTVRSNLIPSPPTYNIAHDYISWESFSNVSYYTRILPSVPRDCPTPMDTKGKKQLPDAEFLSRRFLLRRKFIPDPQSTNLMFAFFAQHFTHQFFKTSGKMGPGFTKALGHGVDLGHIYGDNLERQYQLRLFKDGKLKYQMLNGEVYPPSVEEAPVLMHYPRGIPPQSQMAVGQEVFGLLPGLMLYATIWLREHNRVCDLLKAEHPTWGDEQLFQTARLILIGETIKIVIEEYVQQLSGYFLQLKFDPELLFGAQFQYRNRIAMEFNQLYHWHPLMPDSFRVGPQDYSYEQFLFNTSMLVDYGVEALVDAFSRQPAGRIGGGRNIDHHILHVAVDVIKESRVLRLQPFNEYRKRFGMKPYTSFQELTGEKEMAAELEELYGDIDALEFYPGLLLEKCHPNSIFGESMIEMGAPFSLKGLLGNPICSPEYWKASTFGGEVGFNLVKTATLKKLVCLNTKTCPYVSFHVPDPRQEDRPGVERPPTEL
Outline: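 PGE2, the main arachidonic acid metabolite, was quantified by competitive enzyme immunoassay.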

[3] = biological target: T3, Prostaglandin G/H synthase 1 (Ovis aries) (UniProt P05979); test: Inhibition of COX1 in ram seminal vesicle at 8 uM by enzyme immunoassay; assay type: tissue-based
T3 sequence (whole entry): T2 sequence (P05979 whole entry)

[4] = biological target: T4, Prostaglandin G/H synthase 2 (Ovis aries) (UniProt P79208); test: Inhibition of COX2 in sheep placental vesicle at 8 uM by enzyme immunoassay
T4 sequence (whole entry): T1 sequence (P79208 whole entry)

[5] = biological target: T5, Polyunsaturated fatty acid 5-lipoxygenase (Homo sapiens, UniProt P09917); test: Inhibition of 5LOX-mediated LTB4 formation in stimulated human polymorphonuclear leukocytes
T5 sequence (P09917 whole entry): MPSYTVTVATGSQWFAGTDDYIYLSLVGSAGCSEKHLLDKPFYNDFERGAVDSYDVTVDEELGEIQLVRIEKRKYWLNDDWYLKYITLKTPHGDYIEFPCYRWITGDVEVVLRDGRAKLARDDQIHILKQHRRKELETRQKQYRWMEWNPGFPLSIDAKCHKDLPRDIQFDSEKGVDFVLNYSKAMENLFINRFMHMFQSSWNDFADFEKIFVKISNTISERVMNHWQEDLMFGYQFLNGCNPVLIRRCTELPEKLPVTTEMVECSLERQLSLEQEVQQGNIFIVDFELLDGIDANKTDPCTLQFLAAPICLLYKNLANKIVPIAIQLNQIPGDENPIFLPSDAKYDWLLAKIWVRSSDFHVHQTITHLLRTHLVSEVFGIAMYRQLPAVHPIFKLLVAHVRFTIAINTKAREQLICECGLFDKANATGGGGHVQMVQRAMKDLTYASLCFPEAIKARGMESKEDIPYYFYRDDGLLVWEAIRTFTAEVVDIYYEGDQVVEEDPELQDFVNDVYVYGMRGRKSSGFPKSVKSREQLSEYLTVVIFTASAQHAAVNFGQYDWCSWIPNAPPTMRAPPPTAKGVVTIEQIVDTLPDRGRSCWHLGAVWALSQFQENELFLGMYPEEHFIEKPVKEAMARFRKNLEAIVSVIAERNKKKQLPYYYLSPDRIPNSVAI
Outline: (§1)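 5-LOX-mediated LTB4 formation was measured in stimulated human polymorphonuclear leukocytes in 96-well format. For IC50, at least 3 concentrations were tested in at least 3 independent experiments, each in duplicate, and IC50 was derived from a semilogarithmic dose plot. Results are given as means ± S.D.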

[6] = biological target: T6, Polyunsaturated fatty acid 5-lipoxygenase (Homo sapiens) (UniProt P09917); test: Inhibition of 5LOX-mediated LTB4 formation in stimulated human polymorphonuclear leukocytes at 8 uM
T6 sequence (whole entry): T5 sequence (P09917 whole entry)
Outline: as §1, with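 “format. […]” for “format.”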

Row | Compound | IC50 ([1]; read-out: IC50) [µM] | IC50 ([2]; read-out: IC50) [µM] | inhibition [3] [%] | inhibition [4] [%] | IC50 ([5]; read-out: IC50) [µM] | inhibition [6] [%] | IC50 [1] | IC50 [2] | IC50 [5]
1 | C=CCc1ccc(OC)c(-c2ccc(OC)c(CC=C)c2)c1 | 7.7 | 11.4 | 45.1 | 47.8 | 15 | 27.8 |  |  | 
2 | C=CCc1ccc(OC(C)=O)c(-c2ccc(OC)c(CC=C)c2)c1 | 4.9 |  | 18 | 56.3 | 2.2 | 76.3 |  |  | 
3 | CCCc1ccc(O)c(-c2ccc(O)c(CCC)c2)c1 | 2.1 | 0.8 | 89.6 | 81.6 | 1.7 | 99.9 |  |  | 
4 | COc1ccc(-c2cc(CC3CO3)ccc2O)cc1CC1CO1 (centres undefined) |  |  |  |  |  |  | Not Active | Not Active | Not Active
5 | C=CCc1ccc(O)c(-c2ccc(OC)c(CC=C)c2)c1 [METHYLHONOKIOL] | 0.06 | 0.1 | 90.8 | 95.3 | 1.5 | 96.4 |  |  | 
6 | CCCc1ccc(O)c(-c2ccc(OC)c(CCC)c2)c1 |  | 7.7 | 56.5 | 11.6 | 1.4 | 97.1 |  |  | 
7 | C=CCc1ccc(O)c(-c2ccc(O)c(CC=C)c2)c1 [HONOKIOL] | 2.1 | 1.8 | 91 | 88.3 | 4.2 | 94 |  |  | 
8 | CCCc1ccc(OC)c(-c2ccc(OC)c(CCC)c2)c1 | 6.9 | > 20 | 27.3 | 49.4 |  | 24.4 |  |  | 
9 | C=CCc1ccc(O)c(-c2ccc(OC)c(/C=C\C)c2)c1 | 0.9 | 2.8 | 68.6 | 62.7 | 1.1 | 99.9 |  |  | 
10 | C=CCc1ccc(O)c(-c2ccc(OC)c(/C=C/C)c2)c1 | 0.2 | 0.7 | 80.5 | 81.5 | 2.1 | 99.3 |  |  | 
11 | C=CCc1ccc(O)c(-c2ccc(O)c(/C=C/C)c2)c1 | 2.7 | 0.6 | 84.8 | 75.1 | 1 | 100 |  |  | 
12 | C=CCc1ccc(OC(C)=O)c(-c2ccc(OC(C)=O)c(CC=C)c2)c1 |  |  | 6.8 | 13.8 | 4.5 | 64.9 |  |  | 
